Only a selection was taken, and hits are over-represented in it overall.
IDH1 R132H inh = inhibitors of human IDH1 R132H; IDH1 R132H reductase, diaphorase/resazurin fluorescence, 60 min; O75874; inhibition, % at 10 µM; actives 0.18% (n = 70,000); AID 624101; in the data active means inhibition above about 34%; inconclusive means no clear call, values can overlap the other calls; inactive means below about 11%
T cruzi growth-1 = T. cruzi proliferation inhibition; T. cruzi beta-gal in NIH3T3, GalScreen luminescence, 90 h; inhibition, % at 8.34 µM; actives 5.9% (n = 77,000); AID 624255;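 active means mean inhibition above about 93%, with at least 55% of replicates each passing it, limit read from the data, passing the limit was not always enough; inconclusive means only one of those two conditions holds; inactive means neither condition holds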
GASC1 inh = KDM4C (human) demethylase inhibition; Q9H3R0; GST-KDM4C 2-372, H3K9me3 peptide, LANCE TR-FRET; inhibition, % at 12.5 µM; actives 0.15% (n = 96,000); AID 720574;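 active means mean replicate inhibition above about 25%, with at least 55% of replicates also reaching it, limit read from the data, passing the limit was not always enough; inconclusive means only one of those two conditions met; inactive means neither condition met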
Target sequence (Q9H3R0 2-372 limits assumed): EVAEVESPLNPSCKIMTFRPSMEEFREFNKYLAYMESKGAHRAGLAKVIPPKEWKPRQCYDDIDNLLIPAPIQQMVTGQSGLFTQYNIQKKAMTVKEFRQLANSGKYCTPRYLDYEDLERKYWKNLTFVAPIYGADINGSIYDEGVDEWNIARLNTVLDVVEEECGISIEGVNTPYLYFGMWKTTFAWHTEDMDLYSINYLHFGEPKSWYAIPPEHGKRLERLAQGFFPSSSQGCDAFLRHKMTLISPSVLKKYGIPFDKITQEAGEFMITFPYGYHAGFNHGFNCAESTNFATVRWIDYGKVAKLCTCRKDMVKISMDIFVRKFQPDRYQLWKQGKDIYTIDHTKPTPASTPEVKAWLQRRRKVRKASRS
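Assay system: GST-GASC-1 enzyme fragment 2-372 | Amount: 10 nM enzyme | Medium: HEPES buffer, pH 7.5, plus ascorbate | Reagent: H3K9me3 peptide substrate, Fe(II), 2-oxoglutarate | Doses: Single-point compound screen | Incubation: 30 min demethylation and 1 h detection at room temperature | Measured by: LANCE TR-FRET, excitation 340 nm, emissions 618 and 671 nm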
T cruzi growth-2 = Trypanosoma cruzi proliferation inhibition | T. cruzi beta-gal in NIH3T3, GalScreen luminescence, 90 h | actives 72% (n = 5,600) | inhibition, % at 8.35 µM | AID 651739 | shares compounds with T cruzi growth-1;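 active means mean replicate inhibition above about 95% and at least 55% of replicates individually reaching it, limit read from the data; inconclusive means only one of the two criteria is met; inactive means neither criterion is met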
T cruzi growth-3 = blocks T. cruzi growth in NIH3T3 host cells; inhibition, % at 2.09 µM; shares compounds with T cruzi growth-1; T. cruzi beta-gal in NIH3T3, GalScreen luminescence, 90 h; actives 21% (n = 5,600);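 active means mean inhibition above about 95%, with at least 55% of replicates also reaching it, limit read from the data; inconclusive means meets just one of the two conditions; inactive means meets neither condition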
NIH3T3 tox = cytotoxicity in mouse NIH/3T3 fibroblasts; shares compounds with T cruzi growth-1; cytotoxicity (signal decrease), % at 8.35 µM; actives 14% (n = 5,600); NIH/3T3 viability, CellTiter-Glo ATP luminescence, 90 h;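 active means mean signal decrease across replicates above about 35% based on untreated-well scatter, with enough replicates individually passing, limit read from the data; inconclusive means no rule stated though some were filed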
3T3 cytotox 2 = cytotoxicity in mouse NIH/3T3 fibroblasts; shares compounds with T cruzi growth-1; NIH/3T3 viability, CellTiter-Glo ATP luminescence, 90 h; inhibition, % at 24.9 µM; actives 56% (n = 5,600); AID 651744;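 active means mean loss of cell viability signal at or above a set limit, and enough replicates individually reaching it; inconclusive means meets only the mean limit or only the replicate share; inactive means meets neither condition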
Numbers stand for hits; - = inactive; ? = inconclusive; . = not tested or not shown.

SMILES	IDH1 R132H inh	T cruzi growth-1	GASC1 inh	T cruzi growth-2	T cruzi growth-3	NIH3T3 tox	3T3 cytotox 2
O=C(C[C@H]1C[C@H]2c3cc(NS(=O)(=O)c4ccc(F)cc4)ccc3O[C@H]2[C@H](CO)O1)NCc1ccccc1	-	-	-	.	.	.	.
C[C@H]1CN([C@@H](C)CO)C(=O)c2cc(NC(=O)Nc3cccc4ccccc34)ccc2O[C@H]1CN(C)Cc1ccc(-c2ccccc2)cc1	-	-	-	.	.	.	.
C[C@@H]1CN([C@@H](C)CO)C(=O)c2cc(NS(=O)(=O)c3ccc(Cl)cc3)ccc2O[C@@H](C)CCCCO[C@@H]1CN(C)Cc1ccccc1	.	100	-	-	-	-	105
COc1ccc(-c2ccc3c(c2)O[C@H](CN(C)C(=O)Nc2ccccc2F)[C@@H](C)CN([C@@H](C)CO)S3(=O)=O)cc1	-	98	-	108	-	-	58
CNC[C@@H]1Oc2cc(C#Cc3ccccc3)ccc2S(=O)(=O)N([C@@H](C)CO)C[C@H]1C	-	.	-	.	.	.	.
C[C@H](CO)N1C[C@H](C)[C@H](CN(C)C(=O)NC2CCCCC2)Oc2cc(C#Cc3ccc(F)cc3)ccc2S1(=O)=O	-	-	-	.	.	.	.
O=C(Cn1cnc2sc3c(c2c1=O)CCCC3)Nc1ccccc1Br	-	.	.	.	.	.	.
C[C@H](CO)N1C[C@H](C)[C@H](CN(C)S(=O)(=O)c2cccs2)Oc2ncc(-c3cccc(C(F)(F)F)c3)cc2C1=O	-	106	-	103	-	-	27
CC(C)=CCC[C@@](C)(O)[C@H]1CC[C@]2(C)C1CC(O)C1[C@]3(C)C(CC[C@]12C)C(C)(C)[C@@H](O)C[C@H]3O (some centres not stated)	-	.	.	.	.	.	.
COc1ccc(S(=O)(=O)N(C)C[C@@H]2Oc3ncc(-c4cccc(C(F)(F)F)c4)cc3C(=O)N([C@H](C)CO)C[C@@H]2C)cc1	-	106	-	107	-	-	49
O=C(CCCCC(=O)N/N=C/c1ccco1)NO	-	.	.	.	.	.	.
COc1cccc(-c2ccc3c(c2)O[C@H](CN(C)Cc2cncnc2)[C@@H](C)CN([C@@H](C)CO)S3(=O)=O)c1	-	-	-	.	.	.	.
c1ccc(-c2cnc(SCc3nc4ccccc4[nH]3)[nH]2)cc1	-	.	.	.	.	.	.
Cc1cc2ncn(CC(O)COc3ccccc3Cl)c2cc1C (configuration not stated)	-	.	.	.	.	.	.
C[C@H]1CN([C@@H](C)CO)C(=O)c2cc(NC(=O)CCCN(C)C)ccc2O[C@H]1CN(C)C(=O)Nc1ccccc1	-	.	.	.	.	.	.
CC(C)NC(=O)N(C)C[C@@H]1Oc2cc(C#Cc3cccc(F)c3)ccc2S(=O)(=O)N([C@@H](C)CO)C[C@H]1C	-	-	-	.	.	.	.
Cc1cccc(-c2ccc([C@@H]3[C@H]4CN(C(=O)c5ccc6c(c5)OCO6)CCCCN4[C@H]3CO)cc2)c1	.	-	-	.	.	.	.
COc1ccc(Cl)cc1N(CC(=O)Nc1ccccc1C(F)(F)F)S(C)(=O)=O	-	.	.	.	.	.	.
CCOC(=O)Nc1ccc2c(c1)N(C(=O)CN1CCOCC1)c1ccccc1CC2	-	.	.	.	.	.	.
O=C(Nc1ccccc1F)N1CCCCN2[C@H](C1)[C@H](c1ccc(/C=C/c3ccccc3)cc1)[C@@H]2CO	.	115.9	-	109.7	-	-	46.8
O=C(C[C@H]1CC[C@H]2[C@@H](COC[C@H](O)CN2Cc2ccc(Oc3ccccc3)cc2)O1)N1CCN(c2ccccc2)CC1	.	134.4	-	105.4	-	-	38.2
C[C@@H]1CCCCO[C@H](CN(C)S(=O)(=O)c2ccc(Cl)cc2)[C@H](C)CN([C@H](C)CO)C(=O)c2cc(NC(=O)c3ccncc3)ccc2O1	.	101	-	100	-	38	-
Cc1ccc(-c2ccc([C@H]3[C@@H](CO)N4CCCCN(S(=O)(=O)c5cccc(C)c5)C[C@@H]34)cc2)cc1	.	-	.	.	.	.	.
CCc1csc(N2[C@H](C#N)[C@H](c3ccc(-c4cccc(F)c4)cc3)[C@H]2CO)n1	.	-	-	.	.	.	.
Cc1c(Cl)cccc1NC(=O)CSc1nnc(-c2ccc(NC(=O)c3ccccc3Br)cc2)n1C	-	.	.	.	.	.	.
SMILES	IDH1 R132H inh	T cruzi growth-1	GASC1 inh	T cruzi growth-2	T cruzi growth-3	NIH3T3 tox	3T3 cytotox 2
C[C@@H]1CN([C@H](C)CO)C(=O)c2cc(NS(=O)(=O)c3ccc(Cl)cc3)ccc2O[C@@H](C)CCCCO[C@@H]1CN(C)S(=O)(=O)c1ccc(F)cc1	.	105.5	-	104.4	108.7	-	-
COc1cccc(-c2ccc([C@H]3[C@H](CO)N4CCCCN(CC5CCOCC5)C[C@@H]34)cc2)c1	.	-	.	.	.	.	.
CC1CCC2C(C(=O)O)=COC(O[C@@H]3O[C@H](CO)[C@@H](O)[C@H](O)[C@H]3O)C12 (some centres not stated)	-	.	.	.	.	.	.
CN1[C@@H]2c3ccc(-c4cccc(F)c4)c(=O)n3C[C@@H]2[C@@H](CO)[C@@H]1C(=O)NC1CCCC1	.	.	-	.	.	.	.
OC[C@H]1Nc2ccc(-c3cccc(F)c3)cc2[C@H]2[C@@H]1CCN2Cc1ccc(F)cc1	.	-	-	.	.	.	.
O=C(CSc1nc2ccccc2o1)N1N=CCC1c1ccccc1 (configuration not stated)	-	.	.	.	.	.	.
C[C@@H]1CN([C@H](C)CO)S(=O)(=O)c2ccc(-c3cccc(C#N)c3)cc2O[C@@H]1CN(C)C(=O)c1ccc(F)cc1	-	101	-	102	-	?	88
COc1ccc(S(=O)(=O)N(C)C[C@H]2OCCCC[C@H](C)Oc3ccc(NC(=O)Nc4ccccc4)cc3C(=O)N([C@@H](C)CO)C[C@@H]2C)cc1	-	105	-	110	-	-	-
O=C(NCCCN1CCOCC1)c1cnn2c(C(F)(F)F)cc(-c3ccccc3)nc12	-	.	.	.	.	.	.
CS(=O)(=O)N(CC(=O)NC1CCCC1)c1ccc(Cl)cc1	-	.	.	.	.	.	.
Cn1cnc(S(=O)(=O)N2CC[C@H]3[C@H](CO)Nc4ccc(-c5ccc(F)cc5)cc4[C@H]32)c1	.	-	-	.	.	.	.
C[C@@H]1CCCCO[C@@H](CN(C)C)[C@@H](C)CN([C@H](C)CO)C(=O)c2cc(NC(=O)Nc3ccc(F)cc3)ccc2O1	-	-	-	.	.	.	.
CCc1csc(N2[C@@H](C#N)[C@@H](c3ccccc3-c3cccc(F)c3)[C@@H]2CO)n1	.	.	-	.	.	.	.
C[C@@H]1CN([C@H](C)CO)C(=O)c2cc(NC(=O)c3ccncc3)ccc2O[C@@H](C)CCCCO[C@@H]1CN(C)Cc1ccc(C(F)(F)F)cc1	-	109	-	109	-	-	26
OC[C@@H]1Nc2ccc(-c3cccc(F)c3)cc2[C@@H]2[C@H]1CCN2Cc1ccncc1	.	.	-	.	.	.	.
CN1C(=O)c2cc(NC(=O)c3ccc(F)c(F)c3)ccc2OC[C@@H]2O[C@H](CC(=O)N[C@@H]3CCN(Cc4ccccc4)C3)CC[C@H]21	.	105.8	-	113.8	-	-	-
COc1cccc(-c2ccc3c(c2)O[C@H](CN(C)C(=O)C2CCOCC2)[C@H](C)CN([C@@H](C)CO)S3(=O)=O)c1	-	.	-	.	.	.	.
C[C@@H]1CCCCO[C@H](CN(C)Cc2ccccc2)[C@@H](C)CN([C@@H](C)CO)C(=O)c2cc(NS(=O)(=O)c3ccc(Cl)cc3)ccc2O1	.	106	-	95	-	-	104
C[C@H](CO)N1C[C@H](C)[C@@H](CN(C)Cc2ccc(-c3ccccc3)cc2)Oc2ccc(NC(=O)C3CCCCC3)cc2C1=O	.	-	-	.	.	.	.

Screens from PubChem.
